Results: ChEMBL document CHEMBL2346497, “Synthesis of novel cognition enhancers with pyrazolo[5,1-c][1,2,4]benzotriazine core acting at γ-aminobutyric acid type A (GABA(A)) receptor” (Bioorg Med Chem, 2013)
Active and inactive are the calls of the source. The rule behind the calls is not given here.

Experiments:
[1] = biological target: T1, GABA-A receptor; alpha-1/beta-2/gamma-2 (Homo sapiens, UniProt P14867+P18507+P47870); test: Displacement of [3H]Ro15-1788 from recombinant GABA-A alpha1beta2gamma2 receptor benzodiazepine binding site (unknown origin) after 1 hr; format: protein-complex assay
T1 sequence (P14867 whole entry): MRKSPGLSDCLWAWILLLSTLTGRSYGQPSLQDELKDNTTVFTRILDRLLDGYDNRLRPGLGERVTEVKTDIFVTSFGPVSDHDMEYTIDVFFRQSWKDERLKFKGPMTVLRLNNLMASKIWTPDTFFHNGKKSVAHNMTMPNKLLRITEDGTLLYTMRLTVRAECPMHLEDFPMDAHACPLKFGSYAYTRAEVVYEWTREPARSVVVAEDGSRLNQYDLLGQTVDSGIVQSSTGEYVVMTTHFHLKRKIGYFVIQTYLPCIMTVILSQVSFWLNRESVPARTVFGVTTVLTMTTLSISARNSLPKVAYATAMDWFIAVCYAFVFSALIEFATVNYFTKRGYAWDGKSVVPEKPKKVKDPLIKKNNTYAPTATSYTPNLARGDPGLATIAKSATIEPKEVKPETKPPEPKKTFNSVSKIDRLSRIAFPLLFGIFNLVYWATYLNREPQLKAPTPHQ
T1 sequence (P47870 whole entry): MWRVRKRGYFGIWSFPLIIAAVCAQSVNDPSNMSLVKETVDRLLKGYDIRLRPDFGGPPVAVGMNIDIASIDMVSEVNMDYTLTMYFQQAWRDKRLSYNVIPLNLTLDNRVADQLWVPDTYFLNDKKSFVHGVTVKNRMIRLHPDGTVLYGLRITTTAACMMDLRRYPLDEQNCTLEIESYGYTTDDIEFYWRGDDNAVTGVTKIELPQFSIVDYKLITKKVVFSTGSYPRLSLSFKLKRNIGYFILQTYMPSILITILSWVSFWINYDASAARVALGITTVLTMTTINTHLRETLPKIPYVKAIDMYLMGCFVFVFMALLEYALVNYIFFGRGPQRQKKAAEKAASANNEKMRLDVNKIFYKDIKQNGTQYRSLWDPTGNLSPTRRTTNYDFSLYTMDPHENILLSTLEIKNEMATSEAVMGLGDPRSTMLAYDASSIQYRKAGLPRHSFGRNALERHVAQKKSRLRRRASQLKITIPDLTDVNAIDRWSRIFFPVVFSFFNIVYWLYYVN
T1 sequence (P18507 whole entry): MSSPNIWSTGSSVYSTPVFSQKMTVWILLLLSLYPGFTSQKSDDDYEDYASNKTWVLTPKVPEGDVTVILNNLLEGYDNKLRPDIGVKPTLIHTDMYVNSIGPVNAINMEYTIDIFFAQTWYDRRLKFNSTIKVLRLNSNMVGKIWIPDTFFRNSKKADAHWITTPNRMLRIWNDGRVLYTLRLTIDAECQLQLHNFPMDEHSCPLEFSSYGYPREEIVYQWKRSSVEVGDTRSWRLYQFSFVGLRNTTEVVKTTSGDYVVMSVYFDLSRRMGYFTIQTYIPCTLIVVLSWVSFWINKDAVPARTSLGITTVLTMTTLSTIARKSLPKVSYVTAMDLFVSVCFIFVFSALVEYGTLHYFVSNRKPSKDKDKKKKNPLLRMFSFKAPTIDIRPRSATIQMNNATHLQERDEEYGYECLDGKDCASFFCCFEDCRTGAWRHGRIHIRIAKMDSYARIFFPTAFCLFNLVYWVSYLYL
How it was run: (§1)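 Membranes came from clonal mammalian cell lines expressing α1β2γ2, α2β2γ2 or α5β3γ2 receptors, grown in MEM/EBSS with 10% FCS at 37 °C. Membranes were resuspended in 10 mM potassium phosphate, pH 7.4, with 100 mM KCl. Assays used 1–2 nM [3H]Ro15-1788 and test compound from 10^-9 to 10^-5 M, at least six concentrations. Diazepam at 10^-5 M defined nonspecific binding. Incubation ran 1 h at 4 °C. Single-point % inhibition was measured at 10 µM, and Ki by curve fitting; n = 5, in duplicate.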

[2] = biological target: GABA A receptor alpha-2/beta-2/gamma-2 (Homo sapiens) (UniProt P47870+P18507+P47869); test: Displacement of [3H]Ro15-1788 from recombinant GABA-A alpha2beta2gamma2 receptor benzodiazepine binding site (unknown origin) at 10 uM after 1 hr relative to control; format: protein-complex assay; how it was run: as §1
Mus musculus [3] = test: Anxiolytic activity in CD1 albino mouse assessed as increase in time spent in illuminated side at 3 to 10 mg/kg, po administered 30 mins prior to testing measured for 5 mins by light-dark box test; format: functional, organism-based
How it was run: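 Light/dark box: two equal acrylic compartments, one lit by a 60 W lamp, joined by a floor-level opening. Male CD-1 mice were dosed po in 1% CMC 30 min before the test, then placed in the centre of the lit side facing away from the dark side. Over 5 min, transfers and time in the light side were recorded, n = 8 mice per group.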

Mus musculus [4] = test: Anticonvulsant activity in CD1 albino mouse assessed as protection against pentylenetetrazole-induced convulsions at 10 mg/kg, po administered 30 mins prior to pentylenetetrazole challenge measured over 30 mins (reference value: 7.1%); format: functional

Ki [1]: 0.0227 µM | inhibition [2]: 5%
SMILES: Cc1cnn2c1n[n+]([O-])c1ccc(OCc3ccncc3)cc12
Activity (Mus musculus [3]): inactive | Activity (Mus musculus [4]): 0%
